Key:
UGT1A9 = target: T1, UGT1A9 (Homo sapiens, UniProt O60656); format: in vitro ADME; settings: propofol 500 μM; individual HLM n = 9; Pearson; P = 0.016
T1 sequence (O60656 26-530): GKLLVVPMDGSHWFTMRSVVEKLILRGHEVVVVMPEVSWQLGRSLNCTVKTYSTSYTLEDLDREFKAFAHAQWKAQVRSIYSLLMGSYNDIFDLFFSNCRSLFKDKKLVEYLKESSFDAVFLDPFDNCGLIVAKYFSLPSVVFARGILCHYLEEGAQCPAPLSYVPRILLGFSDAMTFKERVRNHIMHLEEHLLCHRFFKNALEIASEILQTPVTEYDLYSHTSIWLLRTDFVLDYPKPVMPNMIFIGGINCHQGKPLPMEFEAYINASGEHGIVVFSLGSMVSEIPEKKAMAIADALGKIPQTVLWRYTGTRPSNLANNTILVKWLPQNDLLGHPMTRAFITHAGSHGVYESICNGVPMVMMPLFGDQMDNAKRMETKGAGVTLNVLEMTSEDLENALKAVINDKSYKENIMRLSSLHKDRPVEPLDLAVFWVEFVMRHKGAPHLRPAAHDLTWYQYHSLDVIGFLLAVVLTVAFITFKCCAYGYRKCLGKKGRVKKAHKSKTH
In short: (§1)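 UDPGA-supplemented individual human liver microsomes (n = 9) in 100 μl Tris-HCl 50 mM pH 7.4 with alamethicin 22 μg/ml, D-saccharic-1,4-lactone 4.4 mM and UDPGA 3.5 mM. Incubated 37 °C for 60 min, stopped with ice-cold acetonitrile, centrifuged, supernatant analysed by UHPLC. Test compound glucuronidation rates correlated with probe glucuronidation across donors by Pearson analysis.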

UGT1A1 = target: T2, UGT1A1 (Homo sapiens, UniProt P22309); format: in vitro ADME; settings: β-estradiol 50 μM; individual HLM n = 9; Pearson; P = 0.014
T2 sequence (P22309 26-533): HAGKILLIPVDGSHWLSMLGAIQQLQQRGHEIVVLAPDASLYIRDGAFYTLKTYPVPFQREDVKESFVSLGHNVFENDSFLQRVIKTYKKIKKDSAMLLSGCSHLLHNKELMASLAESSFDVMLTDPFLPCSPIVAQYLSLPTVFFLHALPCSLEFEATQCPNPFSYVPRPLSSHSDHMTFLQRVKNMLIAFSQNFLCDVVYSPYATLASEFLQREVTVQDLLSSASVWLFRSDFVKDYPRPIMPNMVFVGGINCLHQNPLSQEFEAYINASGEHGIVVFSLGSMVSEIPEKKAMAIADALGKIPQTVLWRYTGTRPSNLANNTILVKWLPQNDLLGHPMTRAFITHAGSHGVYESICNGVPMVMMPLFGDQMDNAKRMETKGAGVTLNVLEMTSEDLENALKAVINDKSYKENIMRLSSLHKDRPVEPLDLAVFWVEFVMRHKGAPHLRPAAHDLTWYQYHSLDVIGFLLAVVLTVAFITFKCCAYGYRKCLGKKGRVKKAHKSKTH
In short: as §1

not read = substrate: CC(C)=CCc1c(O)ccc2c1O[C@H](c1ccc(O)cc1)CC2=O; experiment: not read; settings: substrate inhibition model, pH 7.4, 37.0 °C
[1] = substrate: CC(C)=CCc1c(O)ccc2c1O[C@H](c1ccc(O)cc1)CC2=O; experiment: cells, lysate or membranes named; format: in vitro ADME, human; settings: pH 7.4, 37.0 °C
[2] = other: formation of G1, substrate inhibition model
[3] = other: formation of G2, substrate inhibition model

## CC(C)=CCc1c(O[C@@H]2O[C@H](C(=O)O)[C@@H](O)[C@H](O)[C@H]2O)ccc2c1O[C@H](c1ccc(O)cc1)CC2=O [G1, isobavachin-7-O-glucuronide]
UGT1A9
  correlation factor r: 0.767
UGT1A1
  correlation factor r: 0.774

B1: CYP1A2 (Homo sapiens) (protein)
chain: MALSQSVPFSATELLLASAIFCLVFWVLKGLRPRVPKGLKSPPEPWGWPLLGHVLTLGKNPHLALSRMSQRYGDVLQIRIGSTPVLVLSRLDTIRQALVRQGDDFKGRPDLYTSTLITDGQSLTFSTDSGPVWAARRRLAQNALNTFSIASDPASSSSCYLEEHVSKEAKALISRLQELMAGPGHFDPYNQVVVSVANVIGAMCFGQHFPESSDEMLSLVKNTHEFVETASSGNPLDFFPILRYLPNPALQRFKAFNQRFLWFLQKTVQEHYQDFDKNSVRDITGALFKHSKKGPRASGNLIPQEKIVNLVNDIFGAGFDTVTTAISWSLMYLVTKPEIQRKIQKELDTVIGRERRPRLSDRPQLPYLEAFILETFRHSSFLPFTIPHSTTRDTTLNGFYIPKKCCVFVNQWQVNHDPELWEDPSEFRPERFLTADGTAINKPLSEKMMLFGMGKRRCIGEVLAKWEIFLFLAILLQQLEFSVPPGVKVDLTPIYGLTMKHARCEHVQARLRFSIN
Not read; other: formation of M1
  K0.5: 5.08 ± 0.54 µM
  Vmax: 0.000312 µmol/min/mg
  Vmax/Km: 61.4 µL/min/mg
Not read; other: formation of M3
  K0.5: 19.81 ± 9.47 µM
  Vmax: 0.000173 µmol/min/mg
  Vmax/Km: 8.75 µL/min/mg

B2: UGT1A8 (Homo sapiens) (protein)
chain: GKLLVVPMDGSHWFTMQSVVEKLILRGHEVVVVMPEVSWQLGKSLNCTVKTYSTSYTLEDLDREFMDFADAQWKAQVRSLFSLFLSSSNGFFNLFFSHCRSLFNDRKLVEYLKESSFDAVFLDPFDACGLIVAKYFSLPSVVFARGIACHYLEEGAQCPAPLSYVPRILLGFSDAMTFKERVRNHIMHLEEHLFCQYFSKNALEIASEILQTPVTAYDLYSHTSIWLLRTDFVLDYPKPVMPNMIFIGGINCHQGKPLPMEFEAYINASGEHGIVVFSLGSMVSEIPEKKAMAIADALGKIPQTVLWRYTGTRPSNLANNTILVKWLPQNDLLGHPMTRAFITHAGSHGVYESICNGVPMVMMPLFGDQMDNAKRMETKGAGVTLNVLEMTSEDLENALKAVINDKSYKENIMRLSSLHKDRPVEPLDLAVFWVEFVMRHKGAPHLRPAAHDLTWYQYHSLDVIGFLLAVVLTVAFITFKCCAYGYRKCLGKKGRVKKAHKSKTH
[1]; [2]
  K0.5: 34.71 ± 6.45 µM

B3: UGT2B4 (Homo sapiens) (protein)
chain: GKVLVWPTEFSHWMNIKTILDELVQRGHEVTVLASSASISFDPNSPSTLKFEVYPVSLTKTEFEDIIKQLVKRWAELPKDTFWSYFSQVQEIMWTFNDILRKFCKDIVSNKKLMKKLQESRFDVVLADAVFPFGELLAELLKIPFVYSLRFSPGYAIEKHSGGLLFPPSYVPVVMSELSDQMTFIERVKNMIYVLYFEFWFQIFDMKKWDQFYSEVLGRPTTLSETMAKADIWLIRNYWDFQFPHPLLPNVEFVGGLHCKPAKPLPKEMEEFVQSSGENGVVVFSLGSMVSNTSEERANVIASALAKIPQKVLWRFDGNKPDTLGLNTRLYKWIPQNDLLGHPKTRAFITHGGANGIYEAIYHGIPMVGVPLFADQPDNIAHMKAKGAAVSLDFHTMSSTDLLNALKTVINDPLYKENAMKLSRIHHDQPVKPLDRAVFWIEFVMRHKGAKHLRVAAHDLTWFQYHSLDVTGFLLACVATVIFIITKCLFCVWKFVRTGKKGKRD
[1]; other: formation of G1, Michaelis–Menten model
  K0.5: 2.66 ± 0.28 µM

B4: UGT1A1 (Homo sapiens) (protein)
chain: HAGKILLIPVDGSHWLSMLGAIQQLQQRGHEIVVLAPDASLYIRDGAFYTLKTYPVPFQREDVKESFVSLGHNVFENDSFLQRVIKTYKKIKKDSAMLLSGCSHLLHNKELMASLAESSFDVMLTDPFLPCSPIVAQYLSLPTVFFLHALPCSLEFEATQCPNPFSYVPRPLSSHSDHMTFLQRVKNMLIAFSQNFLCDVVYSPYATLASEFLQREVTVQDLLSSASVWLFRSDFVKDYPRPIMPNMVFVGGINCLHQNPLSQEFEAYINASGEHGIVVFSLGSMVSEIPEKKAMAIADALGKIPQTVLWRYTGTRPSNLANNTILVKWLPQNDLLGHPMTRAFITHAGSHGVYESICNGVPMVMMPLFGDQMDNAKRMETKGAGVTLNVLEMTSEDLENALKAVINDKSYKENIMRLSSLHKDRPVEPLDLAVFWVEFVMRHKGAPHLRPAAHDLTWYQYHSLDVIGFLLAVVLTVAFITFKCCAYGYRKCLGKKGRVKKAHKSKTH
[1]; [2]
  K0.5: 41.84 ± 8.25 µM

B5: UGT1A9 (Homo sapiens) (protein)
chain: GKLLVVPMDGSHWFTMRSVVEKLILRGHEVVVVMPEVSWQLGRSLNCTVKTYSTSYTLEDLDREFKAFAHAQWKAQVRSIYSLLMGSYNDIFDLFFSNCRSLFKDKKLVEYLKESSFDAVFLDPFDNCGLIVAKYFSLPSVVFARGILCHYLEEGAQCPAPLSYVPRILLGFSDAMTFKERVRNHIMHLEEHLLCHRFFKNALEIASEILQTPVTEYDLYSHTSIWLLRTDFVLDYPKPVMPNMIFIGGINCHQGKPLPMEFEAYINASGEHGIVVFSLGSMVSEIPEKKAMAIADALGKIPQTVLWRYTGTRPSNLANNTILVKWLPQNDLLGHPMTRAFITHAGSHGVYESICNGVPMVMMPLFGDQMDNAKRMETKGAGVTLNVLEMTSEDLENALKAVINDKSYKENIMRLSSLHKDRPVEPLDLAVFWVEFVMRHKGAPHLRPAAHDLTWYQYHSLDVIGFLLAVVLTVAFITFKCCAYGYRKCLGKKGRVKKAHKSKTH
[1]; [2]
  K0.5: 15.63 ± 3.12 µM

B6: UGT1A6 (Homo sapiens) (protein)
chain: DKLLVVPQDGSHWLSMKDIVEVLSDRGHEIVVVVPEVNLLLKESKYYTRKIYPVPYDQEELKNRYQSFGNNHFAERSFLTAPQTEYRNNMIVIGLYFINCQSLLQDRDTLNFFKESKFDALFTDPALPCGVILAEYLGLPSVYLFRGFPCSLEHTFSRSPDPVSYIPRCYTKFSDHMTFSQRVANFLVNLLEPYLFYCLFSKYEELASAVLKRDVDIITLYQKVSVWLLRYDFVLEYPRPVMPNMVFIGGINCKKRKDLSQEFEAYINASGEHGIVVFSLGSMVSEIPEKKAMAIADALGKIPQTVLWRYTGTRPSNLANNTILVKWLPQNDLLGHPMTRAFITHAGSHGVYESICNGVPMVMMPLFGDQMDNAKRMETKGAGVTLNVLEMTSEDLENALKAVINDKSYKENIMRLSSLHKDRPVEPLDLAVFWVEFVMRHKGAPHLRPAAHDLTWYQYHSLDVIGFLLAVVLTVAFITFKCCAYGYRKCLGKKGRVKKAHKSKTH
[1]; [2]
  K0.5: 67.66 ± 16.32 µM
  Vmax: 0.00382 µmol/min/mg
  Vmax/Km: 56.5 µL/min/mg
[1]; [3]
  K0.5: 31.85 ± 6.28 µM
  Vmax: 0.000342 µmol/min/mg
  Vmax/Km: 10.7 µL/min/mg

B7: CYP2C19 (Homo sapiens) (protein)
chain: MDPFVVLVLCLSCLLLLSIWRQSSGRGKLPPGPTPLPVIGNILQIDIKDVSKSLTNLSKIYGPVFTLYFGLERMVVLHGYEVVKEALIDLGEEFSGRGHFPLAERANRGFGIVFSNGKRWKEIRRFSLMTLRNFGMGKRSIEDRVQEEARCLVEELRKTKASPCDPTFILGCAPCNVICSIIFQKRFDYKDQQFLNLMEKLNENIRIVSTPWIQICNNFPTIIDYFPGTHNKLLKNLAFMESDILEKVKEHQESMDINNPRDFIDCFLIKMEKEKQNQQSEFTIENLVITAADLLGAGTETTSTTLRYALLLLLKHPEVTAKVQEEIERVIGRNRSPCMQDRGHMPYTDAVVHEVQRYIDLIPTSLPHAVTCDVKFRNYLIPKGTTILTSLTSVLHDNKEFPNPEMFDPRHFLDEGGNFKKSNYFMPFSAGKRICVGEGLARMELFLFLTFILQNFNLKSLIDPKDLDTTPVVNGFASVPPFYQLCFIPV
Not read; other: formation of M1
  K0.5: 56.54 ± 16.3 µM
  Vmax: 0.00252 µmol/min/mg
  Vmax/Km: 44.5 µL/min/mg
Not read; other: formation of M3
  K0.5: 16.81 ± 5.02 µM
  Vmax: 0.0013 µmol/min/mg
  Vmax/Km: 77.3 µL/min/mg

B8: UGT1A7 (Homo sapiens) (protein)
chain: GKLLVVPMDGSHWFTMQSVVEKLILRGHEVVVVMPEVSWQLGRSLNCTVKTYSTSYTLEDQDREFMVFADARWTAPLRSAFSLLTSSSNGIFDLFFSNCRSLFNDRKLVEYLKESCFDAVFLDPFDACGLIVAKYFSLPSVVFARGIFCHYLEEGAQCPAPLSYVPRLLLGFSDAMTFKERVWNHIMHLEEHLFCPYFFKNVLEIASEILQTPVTAYDLYSHTSIWLLRTDFVLEYPKPVMPNMIFIGGINCHQGKPVPMEFEAYINASGEHGIVVFSLGSMVSEIPEKKAMAIADALGKIPQTVLWRYTGTRPSNLANNTILVKWLPQNDLLGHPMTRAFITHAGSHGVYESICNGVPMVMMPLFGDQMDNAKRMETKGAGVTLNVLEMTSEDLENALKAVINDKSYKENIMRLSSLHKDRPVEPLDLAVFWVEFVMRHKGAPHLRPAAHDLTWYQYHSLDVIGFLLAVVLTVAFITFKCCAYGYRKCLGKKGRVKKAHKSKTH
[1]; [2]
  K0.5: 32.91 ± 5.76 µM

From article PMC8861878 (The Journal of pharmacy and pharmacology, 2020)
